Activity calls are given as the source filed them. The calls are words filed in the database; no cut-off is given here.
Key:
Cannabinoid receptor 1 [1] = molecular target: T1, Cannabinoid receptor 1 (Homo sapiens, UniProt P21554); test: biochemical; format: cell-based, HEK293
Cannabinoid receptor 2 = Cannabinoid receptor 2 (Homo sapiens, UniProt P34972); test: Displacement of [3H]CP-55940 from human recombinant CB2R expressed in HEK293 cells; format: cell-based
Homo sapiens = species: Homo sapiens; test: Selectivity ratio of IC50 for human recombinant CB2R to IC50 for human recombinant CB1R
Method in brief: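 hCB1- or hCB2-transfected HEK 293 stable clones; purified membranes (0.2-8 μg) incubated with 0.75 nM [3H]CP-55,940 plus test compound in 50 mM Tris-HCl, 5 mM MgCl2, 1 mM EDTA, 0.3% BSA, pH 7.4, 1.5 h at 30 °C. Nonspecific binding with 1 μM CP-55,940. Filtration, bound radioactivity counted; IC50 by nonlinear regression. Mean ± SD of at least three independent experiments.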

Mus musculus [2] = test: Induction of weight loss in diet induced obesity C57BL/6 mouse model at 10 mg/kg, po qd relative to control; format: functional
Method in brief: (§1)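 DIO mice, weight-matched into groups (n = 8/group), given vehicle (10% DMSO/10% Tween 80/80% H2O) or compound by oral gavage once daily for 29 days. Food intake and body weight recorded daily. Read-out is cumulative percentage body-weight change versus vehicle, reported as mean ± standard error.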

Brain [3] = test: Drug level in brain of diet-induced obesity C57BL/6 mouse model at 10 mg/kg, po; format: ADME, organism-based; design: dose 10 mg/kg, route oral; conditions: in vivo
Cannabinoid receptor 1 [4] = molecular target: T1, Cannabinoid receptor 1; format: cell-based, HEK293
Mus musculus [5] = test: Induction of weight loss in po dosed diet induced obesity C57BL/6 mouse model assessed as minimum effective dose after 29 days; format: functional
Method in brief: as §1

Mus musculus [6] = test: Reduction of food intake in diet induced obesity C57BL/6 mouse model at 0.03 mg/kg, po after 29 days; format: functional, organism-based; design: dose 0.03 mg/kg
Method in brief: (§2)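 Weight-matched DIO mice (n = 8/group) gavaged once daily with compound or vehicle (10% DMSO/10% Tween 80/80% H2O) for 29 days. Food consumed and body weight measured daily. Mean ± standard error.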

Mus musculus [7] = test: Reduction of food intake in diet induced obesity C57BL/6 mouse model at 0.3 mg/kg, po after 29 days; format: functional, organism-based; design: dose 0.3 mg/kg
Method in brief: as §2

Mus musculus [8] = test: Reduction of food intake in diet induced obesity C57BL/6 mouse model at 0.1 mg/kg, po after 29 days; format: functional, organism-based; design: dose 0.1 mg/kg
Method in brief: as §2

Mus musculus [9] = test: Induction of weight loss in diet induced obesity C57BL/6 mouse model at 0.03 mg/kg, po after 29 days relative to control; format: functional
Method in brief: as §1

Mus musculus [10] = test: Induction of weight loss in diet induced obesity C57BL/6 mouse model at 0.1 mg/kg, po after 29 days relative to control; format: functional
Method in brief: as §1

Mus musculus [11] = test: Induction of weight loss in diet induced obesity C57BL/6 mouse model at 0.3 mg/kg, po after 29 days relative to control; format: functional
Method in brief: as §1

Brain [12] = test: Drug level in brain of diet-induced obesity C57BL/6 mouse model at 0.3 mg/kg, po; format: ADME, organism-based; design: dose 0.3 mg/kg, route oral; conditions: in vivo
Rattus norvegicus [13] = test: Induction of weight loss in diet induced obesity Wistar rat model at 0.1 mg/kg, po qd after 29 days relative to control; format: functional
Rattus norvegicus [14] = test: Induction of weight loss in diet induced obesity Wistar rat model at 0.3 mg/kg, po qd after 29 days relative to control; format: functional
Rattus norvegicus [15] = test: Suppression of food intake in Wistar rat spontaneously feeding model at 0.3 mg/kg, po after 6 hrs
Mus musculus [16] = test: Induction of weight loss in diet induced obesity C57BL/6 mouse model at 1 mg/kg, po after 29 days relative to control; format: functional
Method in brief: as §1

Brain [17] = test: Drug level in brain of diet-induced obesity C57BL/6 mouse model at 1 mg/kg, po; format: ADME, organism-based; design: dose 1 mg/kg, route oral; conditions: in vivo
Rattus norvegicus [18] = test: Suppression of food intake in Wistar rat spontaneously feeding model at 3 mg/kg, po after 6 hrs

T1 sequence (P21554 whole entry): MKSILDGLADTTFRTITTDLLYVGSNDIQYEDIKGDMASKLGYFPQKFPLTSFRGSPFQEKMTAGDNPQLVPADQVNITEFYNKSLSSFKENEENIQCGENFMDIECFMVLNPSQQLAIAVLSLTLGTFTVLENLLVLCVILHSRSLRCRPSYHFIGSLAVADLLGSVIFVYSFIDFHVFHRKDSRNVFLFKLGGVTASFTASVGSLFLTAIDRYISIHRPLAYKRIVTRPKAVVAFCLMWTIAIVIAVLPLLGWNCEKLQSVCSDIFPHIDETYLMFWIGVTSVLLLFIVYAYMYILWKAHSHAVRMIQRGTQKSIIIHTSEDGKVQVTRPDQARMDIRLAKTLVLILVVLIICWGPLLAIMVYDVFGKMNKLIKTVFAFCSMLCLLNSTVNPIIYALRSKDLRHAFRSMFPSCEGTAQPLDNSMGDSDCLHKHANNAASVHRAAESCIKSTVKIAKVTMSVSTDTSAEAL
Chain of Cannabinoid receptor 2 (P34972 whole entry): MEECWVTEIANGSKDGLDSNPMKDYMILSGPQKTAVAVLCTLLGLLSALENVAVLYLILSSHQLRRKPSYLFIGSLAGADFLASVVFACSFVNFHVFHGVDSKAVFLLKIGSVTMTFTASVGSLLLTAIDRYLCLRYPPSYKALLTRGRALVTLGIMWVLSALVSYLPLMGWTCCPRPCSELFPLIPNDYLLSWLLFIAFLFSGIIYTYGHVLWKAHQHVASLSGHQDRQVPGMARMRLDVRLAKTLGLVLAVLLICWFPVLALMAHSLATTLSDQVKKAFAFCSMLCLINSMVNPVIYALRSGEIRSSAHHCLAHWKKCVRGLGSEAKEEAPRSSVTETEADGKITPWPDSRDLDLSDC

SMILES | IC50 (Cannabinoid receptor 1 [1]) [nM] | IC50 (Cannabinoid receptor 2) [nM] | Ratio IC50 (Homo sapiens) | also measured
Cc1c(C2=NC(=O)C(C)(C)N2C2CC2)nn(-c2ccc(Cl)cc2Cl)c1-c1ccc(Cl)cc1 | 95.2 | 1950 | 21 | –
CCN1C(c2nn(-c3ccc(Cl)cc3Cl)c(-c3ccc(Cl)cc3)c2C)=NC(=O)C1(C)C | 107 | 1170 | 11 | –
Cc1c(C(=O)NN2CCCCC2)nn(-c2ccc(Cl)cc2Cl)c1-c1ccc(Cl)cc1 [RIMONABANT] | – | – | – | Activity (Mus musculus [2]): 23.8%; Drug uptake (Brain [3]): 113 ng/g
CN1C(c2cc(-c3ccc(Cl)cc3)n(-c3ccc(Cl)cc3Cl)n2)=NC(=O)C1(C)C | 325 | 7950 | 24 | –
Cc1c(C2=NC(=O)C(C)(C)N2Cc2ccccc2)nn(-c2ccc(Cl)cc2Cl)c1-c1ccc(Cl)cc1 | 197 | 5130 | 26 | –
CCc1c(C2=NC(C)(C)C(=O)N2C)nn(-c2ccc(Cl)cc2Cl)c1-c1ccc(Cl)cc1 | 33.8 | 4330 | 128 | EC50 (Cannabinoid receptor 1 [4]): 65.5 nM
C=CCN1C(c2nn(-c3ccc(Cl)cc3Cl)c(-c3ccc(Cl)cc3)c2C)=NC(=O)C1(C)C | 249 | 2880 | 12 | –
Cc1c(C(=O)NC(=O)C(C)(C)N(C)C)nn(-c2ccc(Cl)cc2Cl)c1-c1ccc(Cl)cc1 | 82.9 | – | 35 | –
Cc1c(C2=NC(=O)C(C)(C)N2C)nn(-c2ccc(Cl)cc2Cl)c1-c1ccc(Cl)cc1 | 54.7 | 487 | 9 | –
CCCN1C(c2nn(-c3ccc(Cl)cc3Cl)c(-c3ccc(Cl)cc3)c2C)=NC(=O)C1(C)C | 854 | 5510 | 7 | –
CCCCN1C(c2nn(-c3ccc(Cl)cc3Cl)c(-c3ccc(Cl)cc3)c2C)=NC(=O)C1(C)C | 1110 | 4760 | 4 | –
CCc1c(C2=NC(=S)C(C)(C)N2C)nn(-c2ccc(Cl)cc2Cl)c1-c1ccc(Cl)cc1 | 12 | 4750 | 396 | EC50 (Cannabinoid receptor 1 [4]): 5.1 nM; MED (Mus musculus [5]): 0.03 mg/kg; Activity (Mus musculus [6]): Active; Activity (Mus musculus [7]): Active; Activity (Mus musculus [8]): Active; Activity (Mus musculus [9]): 14.7%; Activity (Mus musculus [10]): 19.4%; Activity (Mus musculus [11]): 25.4%; Drug uptake (Brain [12]): 243 ng/g; Activity (Rattus norvegicus [13]): 5.1%; Activity (Rattus norvegicus [14]): 9.5%; Activity (Rattus norvegicus [15]): Active
CCc1c(C2=NC(C)(C)C(=O)N2)nn(-c2ccc(Cl)cc2Cl)c1-c1ccc(Cl)cc1 | 32.6 | 10300 | 314 | EC50 (Cannabinoid receptor 1 [4]): 20.2 nM; MED (Mus musculus [5]): 0.1 mg/kg; Activity (Mus musculus [16]): 27.4%; Drug uptake (Brain [17]): 1118 ng/g; Activity (Rattus norvegicus [18]): Active
COc1ccc(-c2c(C)c(C3=NC(=O)C(C)(C)N3C)nn2-c2ccc(Cl)cc2Cl)cc1 | 212 | 1060 | 5 | –

The next lines start with results.

IC50 (Cannabinoid receptor 1 [1]) [nM] | IC50 (Cannabinoid receptor 2) [nM] | Ratio IC50 (Homo sapiens) | SMILES | also measured
16.3 | 768 | 47 | CCc1c(C2=NC(=O)C(C)(C)N2C)nn(-c2ccc(Cl)cc2Cl)c1-c1ccc(Br)cc1 | –
43.9 | 822 | 19 | CN1C(c2nn(-c3ccc(Cl)cc3Cl)c(-c3ccc(Cl)cc3)c2C2CC2)=NC(=O)C1(C)C | –
6.3 | 901 | 143 | Cc1c(C2=NC(=S)C(C)(C)N2C)nn(-c2ccc(Cl)cc2Cl)c1-c1ccc(Cl)cc1 | EC50 (Cannabinoid receptor 1 [4]): 8.5 nM
47.4 | 1100 | 23 | Cc1c(C2=NC(=O)C(C)(C)N2C)nn(-c2ccc(Cl)cc2Cl)c1-c1ccc(Br)cc1 | –
14.6 | 1370 | 94 | CCc1c(C2=NC3(CCCC3)C(=O)N2)nn(-c2ccc(Cl)cc2Cl)c1-c1ccc(Cl)cc1 | –
33.6 | 3250 | 97 | Cc1c(C2=NC(C)(C)C(=O)N2C)nn(-c2ccc(Cl)cc2Cl)c1-c1ccc(Cl)cc1 | –
22.8 | 3180 | 139 | CCc1c(C2=NC3(CCC3)C(=O)N2)nn(-c2ccc(Cl)cc2Cl)c1-c1ccc(Cl)cc1 | EC50 (Cannabinoid receptor 1 [4]): 12.3 nM
12.9 | 2740 | 213 | CCc1c(C2=NC(=O)C(C)(C)N2C)nn(-c2ccc(Cl)cc2Cl)c1-c1ccc(Cl)cc1 | EC50 (Cannabinoid receptor 1 [4]): 9.8 nM
42.5 | 1570 | 37 | CN1C(c2nn(-c3ccc(Cl)cc3Cl)c(-c3ccc(Cl)cc3)c2Br)=NC(=O)C1(C)C | –
12.3 | 497 | 40 | CCc1c(C2=NC3(CCCCC3)C(=O)N2)nn(-c2ccc(Cl)cc2Cl)c1-c1ccc(Cl)cc1 | –
53.4 | 3500 | 66 | Cc1c(C2=NC(C)(C)C(=O)N2)nn(-c2ccc(Cl)cc2Cl)c1-c1ccc(Cl)cc1 | –
15.9 | 3970 | 250 | Cc1c(C2=NC(=O)C(C)(C)N2C)nn(-c2ccc(Cl)cc2Cl)c1-c1ccc(C(F)(F)F)cc1 | EC50 (Cannabinoid receptor 1 [4]): 81 nM

Source: ChEMBL document CHEMBL1137779, “Discovery of 2-[5-(4-chloro-phenyl)-1-(2,4-dichloro-phenyl)-4-ethyl-1H-pyrazol-3-yl]-1,5,5-trimethyl-1,5-dihydro-imidazol-4-thione (BPR-890) via an active metabolite. A novel, potent and selective cannabinoid-1 receptor inverse agonist with high antiobesity efficacy in DIO mice” (J Med Chem, 2009)
